Measurements from ChEMBL document CHEMBL1138187, “2-(2-Thienyl)-5,6-dihydroxy-4-carboxypyrimidines as inhibitors of the hepatitis C virus NS5B polymerase: discovery, SAR, modeling, and mutagenesis” (J Med Chem, 2006).

Experiments:
[1] = Lipophilicity as measured by LogD at pH 7.4; format: physicochemical; details: buffer
[2] = target: T1, RNA-directed RNA polymerase (Hepacivirus hominis, UniProt O39930); test: Inhibitory activity against HCV 1b BK NS5B deltaC55 RNA polymerase involving magnesium chelation; design: species or system Hepatitis C virus subtype 1b
Summary of the method: (§1)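 HCV 1b-BK NS5B∆C55 (residues 1-536) from E. coli BL21(DE3), assayed on a homopolymeric template RNA with either Mg or Mn as the divalent metal ion. IC50 taken under each metal.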

[3] = target: T1, RNA-directed RNA polymerase; test: Inhibitory activity against HCV 1b BK NS5B deltaC55 RNA polymerase involving manganese chelation; design: species or system Hepatitis C virus subtype 1b; summary of the method: as §1
[4] = Dissociation constant, pKa of the compound; format: physicochemical
[5] = target: T1, RNA-directed RNA polymerase; test: Inhibitory activity against HCV 1b BK NS5B deltaC55 RNA polymerase; design: species or system Hepatitis C virus subtype 1b
Summary of the method: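 Purified HCV 1b-BK NS5B∆C55 (residues 1-536) expressed in E. coli BL21(DE3). Polymerase activity read on a homopolymeric template RNA at pH 7.4. IC50 is the average of at least three independent determinations; standard deviations within 30% of the average.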

[6] = target: T1, RNA-directed RNA polymerase; test: Inhibitory activity against HCV 1b BK NS5B deltaC21 RNA polymerase; design: species or system Hepatitis C virus subtype 1b
Summary of the method: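 HCV 1b-BK NS5B∆C21 (residues 1-570), expressed in E. coli BL21(DE3) and purified; polymerase activity measured on a homopolymeric template RNA; IC50 read-out.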

[7] = target: T1, RNA-directed RNA polymerase; test: Inhibitory activity against HCV 1b BK NS5B RNA polymerase; design: species or system Hepatitis C virus subtype 1b
Summary of the method: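 Purified HCV 1b-BK NS5B∆C55 (residues 1-536), expressed in E. coli BL21(DE3), assayed with a homopolymeric template RNA at pH 7.4 with Mg as metal ion; IC50 taken as the average of at least three independent determinations.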

[8] = target: T1, RNA-directed RNA polymerase; test: Inhibitory activity against HCV 2a BK NS5B deltaC21 RNA polymerase; design: species or system Hepatitis C virus subtype 2a
[9] = target: T1, RNA-directed RNA polymerase; test: Inhibitory activity against HCV 3a BK NS5B deltaC21 RNA polymerase
Hepatitis C virus = test: Inhibition of subgenomic HCV RNA replication in Huh-7 cells (replicon assay)
[10] = target: RNA-directed RNA polymerase (Hepacivirus hominis, UniProt O39930, DELTAC55/R158M); test: Inhibitory activity against HCV 1b BK NS5B deltaC55-R158M mutant RNA polymerase; design: species or system Hepatitis C virus subtype 1b
Summary of the method: (§2)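 HCV 1b-BK NS5B∆C55 (residues 1-536) carrying R158M or R158K, expressed in E. coli BL21(DE3) and purified. Polymerase run on a homopolymeric template RNA with UTP as substrate; IC50 and UTP Km measured in duplicate.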

[11] = target: RNA-directed RNA polymerase (Hepacivirus hominis, UniProt O39930, DELTAC55/R158K); test: Inhibitory activity against HCV 1b BK NS5B deltaC55-R158K mutant RNA polymerase; design: species or system Hepatitis C virus subtype 1b; summary of the method: as §2
Homo sapiens = species on record: Homo sapiens; test: Percent of unbound ligand in human plasma; format: ADME, organism-based

T1 sequence (O39930 whole entry, the tested form may be a part): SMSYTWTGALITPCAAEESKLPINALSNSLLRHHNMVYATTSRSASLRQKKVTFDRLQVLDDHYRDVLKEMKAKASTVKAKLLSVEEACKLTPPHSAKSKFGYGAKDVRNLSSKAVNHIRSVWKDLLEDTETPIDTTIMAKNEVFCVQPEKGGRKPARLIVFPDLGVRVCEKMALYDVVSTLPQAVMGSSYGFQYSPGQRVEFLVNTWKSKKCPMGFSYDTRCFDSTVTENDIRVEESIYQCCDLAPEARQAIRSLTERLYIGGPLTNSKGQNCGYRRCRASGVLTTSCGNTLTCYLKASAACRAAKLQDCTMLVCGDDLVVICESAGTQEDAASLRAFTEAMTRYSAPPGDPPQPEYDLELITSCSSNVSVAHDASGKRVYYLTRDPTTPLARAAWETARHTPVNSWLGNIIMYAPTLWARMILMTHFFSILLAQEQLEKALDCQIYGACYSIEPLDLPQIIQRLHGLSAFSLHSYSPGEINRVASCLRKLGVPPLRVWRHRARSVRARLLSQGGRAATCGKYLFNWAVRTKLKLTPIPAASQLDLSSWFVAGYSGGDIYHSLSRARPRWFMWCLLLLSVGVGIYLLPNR

| SMILES | IC50 [5] [nM] | EC50 (Hepatitis C virus) [nM] | further results |
| --- | --- | --- | --- |
| O=C(NCc1ccccc1Cl)Nc1ccsc1-c1nc(O)c(O)c(C(=O)O)n1 | 150 | 9300 | logD [1]: 0.37; IC50 [2]: 150 nM; IC50 [3]: 36 nM; pKa [4]: 6.6; IC50 [6]: 45 nM; IC50 [7]: 130 nM; IC50 [8]: 44 nM; IC50 [9]: 48 nM |
| O=C(O)c1nc(-c2cccs2)nc(O)c1O | – | – | logD [1]: -1.95; IC50 [3]: 240 nM; pKa [4]: 7.7; IC50 [10]: 9300 nM; IC50 [11]: 92000 nM |
| O=C(NCc1csc2ccccc12)Nc1ccsc1-c1nc(O)c(O)c(C(=O)O)n1 | 220 | 30000 | – |
| O=C(NCc1ccccc1)Nc1ccsc1-c1nc(O)c(O)c(C(=O)O)n1 | 230 | – | – |
| O=C(Cc1ccccc1Cl)Nc1ccsc1-c1nc(O)c(O)c(C(=O)O)n1 | 210 | 53300 | – |
| O=C(CCc1ccccc1)Nc1ccsc1-c1nc(O)c(O)c(C(=O)O)n1 | 580 | > 50000 | – |
| O=C(Cc1c[nH]c2ccccc12)Nc1ccsc1-c1nc(O)c(O)c(C(=O)O)n1 | 200 | > 50000 | – |
| O=C(O)c1nc(-c2cc3ccccc3s2)nc(O)c1O | 11600 | – | – |
| O=C(O)c1nc(C2CCCCC2)nc(O)c1O | > 50000 | – | IC50 [2]: > 50000 nM; IC50 [3]: > 25000 nM; pKa [4]: 8.7 |
| Nc1ccsc1-c1nc(C(=O)O)c(O)c(=O)[nH]1 | 1900 | – | – |
| O=C(Nc1ccsc1-c1nc(O)c(O)c(C(=O)O)n1)OCc1ccccc1 | 290 | – | – |
| CCCCc1nc(C(=O)O)c(O)c(=O)[nH]1 | > 50000 | – | – |
| O=C(Cc1csc2ccccc12)Nc1ccsc1-c1nc(C(=O)O)c(O)c(=O)[nH]1 | 230 | > 50000 | – |
| O=C(O)c1nc(Cc2ccccc2)nc(O)c1O | > 50000 | – | – |
| O=C(O)c1nc(-c2ccco2)nc(O)c1O | 2900 | – | IC50 [2]: 2900 nM; IC50 [3]: 240 nM; pKa [4]: 7.4 |
| O=C(O)c1nc(-c2sccc2[N+](=O)[O-])n(Cc2ccccc2)c(=O)c1O | 79300 | – | – |
| O=C(Cc1c(-c2ccccc2)[nH]c2ccccc12)Nc1ccsc1-c1nc(C(=O)O)c(O)c(=O)[nH]1 | 280 | > 50000 | – |
| O=C(O)c1nc(-c2cnccn2)nc(O)c1O | 5300 | – | – |
| O=C(Nc1ccsc1-c1nc(O)c(O)c(C(=O)O)n1)OCc1c(Cl)cccc1Cl | 190 | 18600 | – |
| O=C(O)c1nc(-c2ccc([N+](=O)[O-])s2)[nH]c(=O)c1O | 16000 | – | – |

| SMILES | IC50 [5] [nM] | EC50 (Hepatitis C virus) [nM] | further results |
| --- | --- | --- | --- |
| O=C(Nc1csc(-c2nc(C(=O)O)c(O)c(=O)[nH]2)c1)c1cccs1 | 13800 | – | – |
| O=C(O)c1nc(-c2cc([N+](=O)[O-])cs2)nc(O)c1O | 9400 | – | – |
| C=CCn1c(-c2sccc2[N+](=O)[O-])nc(C(=O)O)c(O)c1=O | 69300 | – | – |
| O=C(Nc1ccsc1-c1nc(O)c(O)c(C(=O)O)n1)OCc1ccccc1Cl | 140 | 31500 | IC50 [10]: 340 nM; IC50 [11]: 900 nM |
| O=C(Nc1ccsc1-c1nc(C(=O)O)c(O)c(=O)[nH]1)c1ccccc1 | 800 | > 50000 | – |
| Cc1cccc(Cl)c1CNC(=O)Nc1ccsc1-c1nc(O)c(O)c(C(=O)O)n1 | 90 | 13600 | logD [1]: 0.6; Fu (Homo sapiens): 0.2% |
| Cn1c(-c2cccs2)nc(C(=O)O)c(O)c1=O | 4200 | – | IC50 [3]: 460 nM; pKa [4]: 9.1 |
| O=C(Nc1ccsc1-c1nc(C(=O)O)c(O)c(=O)[nH]1)OCc1cccc2ccccc12 | 140 | 13600 | – |
| Cc1ccsc1-c1nc(O)c(O)c(C(=O)O)n1 | 5600 | – | – |
| O=C(NCCc1ccccc1)Nc1ccsc1-c1nc(O)c(O)c(C(=O)O)n1 | 620 | > 50000 | – |
| O=C(Nc1ccsc1-c1nc(C(=O)O)c(O)c(=O)[nH]1)OCCc1ccccc1 | 460 | > 50000 | logD [1]: -0.43 |
| O=C(Cc1ccccc1)Nc1ccsc1-c1nc(O)c(O)c(C(=O)O)n1 | 380 | – | – |
| O=C(Nc1ccccc1)Nc1ccsc1-c1nc(O)c(O)c(C(=O)O)n1 | 580 | > 50000 | – |
| O=C(O)c1nc(-c2sccc2[N+](=O)[O-])nc(O)c1O | 680 | – | IC50 [2]: 680 nM; IC50 [3]: 65 nM; pKa [4]: 6.9 |
| O=C(O)c1nc(-c2nccs2)nc(O)c1O | 760 | – | logD [1]: -2.12; IC50 [2]: 760 nM; IC50 [3]: 210 nM; pKa [4]: 6.9; IC50 [10]: 2770 nM; IC50 [11]: 16000 nM |
| CS(=O)(=O)c1nc(C(=O)O)c(O)c(=O)[nH]1 | 2400 | – | – |
| Cn1c(-c2sccc2[N+](=O)[O-])nc(C(=O)O)c(O)c1=O | 8700 | – | – |
| Cc1ccc(-c2nc(O)c(O)c(C(=O)O)n2)s1 | 48600 | – | – |
| O=C(O)c1nc(-c2ccccc2)nc(O)c1O | – | – | pKa [4]: 8.6 |
| O=C(O)c1nc(-c2sccc2NS(=O)(=O)c2ccc3ccccc3c2)[nH]c(=O)c1O | 1420 | – | – |
